This is an account of results in ChEMBL document CHEMBL1641447, “Rational design and synthesis of potent aminoglycoside antibiotics against resistant bacterial strains” (2011).

≈ marks a conversion by molar mass, not a printed value.

Common to all, as to format: functional
The test system of assay [1] is Staphylococcus aureus. Kind of assay: Antibacterial activity against Staphylococcus aureus ATCC 29213 after 16-20 hrs by microdilution broth method. The procedure, abridged:
(§1)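 CLSI broth microdilution with test agents as hydrochloride salts (HPLC purity over 98%), twofold dilutions in 96-well trays. Actively growing broth cultures were diluted to McFarland 0.5 for the inoculum. Trays were covered and incubated at 37 °C for 16–20 h. MIC (µg/mL) was the lowest concentration without visible growth; triplicate runs.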
In general terms: Dilution methods test growth across graded concentrations, often in twofold steps.

Assay [2] relates to Escherichia coli. Briefly: Antibacterial activity against Escherichia coli BL21 expressing pET29a engineering strain expressing APH(30)-Ia after 16-20 hrs by microdilution broth method. The procedure, abridged: (§2)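 CLSI broth microdilution on hydrochloride salts (HPLC purity over 98%). Actively growing broth cultures were adjusted to McFarland 0.5 and added to 2-fold drug dilutions to give a final inoculum of […]. Trays were covered and incubated at 37 °C for 16–20 h. MIC ([…]) was taken as the lowest concentration preventing visible growth. Tests were run in triplicate.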

Assay [3] deals with Staphylococcus epidermidis. Kind of assay: Antibacterial activity against Staphylococcus epidermidis 07-9 clinical isolate expressing APH(30)-IIIa after 16-20 hrs by microdilution broth method. The procedure, abridged: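 Clinical isolate from a Beijing Friendship Hospital patient (2007), with aph(3′)-IIIa confirmed by PCR. CLSI broth microdilution with hydrochloride salts in twofold dilutions, inoculum from actively growing culture at McFarland 0.5, 37 °C for 16–20 h in covered trays. MIC (µg/mL) was the lowest concentration inhibiting visible growth; triplicate runs.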

In the next assay the test system is Enterococcus faecalis. Kind of assay: Antibacterial activity against Enterococcus faecalis ATCC 29212 after 16-20 hrs by microdilution broth method. The procedure, abridged: as §1
In assay [4] the test system is Staphylococcus epidermidis. Briefly: Antibacterial activity against methicillin-resistant isolate Staphylococcus epidermidis 08-18 after 16-20 hrs by microdilution broth method. The procedure, abridged:
as §2

Assay [5] relates to Escherichia coli. Kind of assay: Antibacterial activity against Escherichia coli ATCC 25922 after 16-20 hrs by microdilution broth method. The procedure, abridged:
as §1

Assay [6] has as its system Staphylococcus aureus. Kind of assay: Antibacterial activity against methicillin-resistant Staphylococcus aureus ATCC 33591 after 16-20 hrs by microdilution broth method. The procedure, abridged:
as §2

Assay [7] relates to Staphylococcus epidermidis. Kind of assay: Antibacterial activity against Staphylococcus epidermidis ATCC 12228 after 16-20 hrs by microdilution broth method. The procedure, abridged: as §1
In another assay the test system is Mortierella alpina. Kind of assay: Antibacterial activity against Mortierella alpina ATCC 32221 after 16-20 hrs by microdilution broth method.
The subject of a further assay is Pseudomonas aeruginosa. Briefly: Antibacterial activity against Pseudomonas aeruginosa ATCC 27853 after 16-20 hrs by microdilution broth method. The procedure, abridged:
as §1

The subject of assay [8] is Escherichia coli. Kind of assay: Antibacterial activity against Escherichia coli ATCC 35218 after 16-20 hrs by microdilution broth method. The procedure, abridged: as §1
The test system of the next assay is Klebsiella pneumoniae. Briefly: Antibacterial activity against Klebsiella pneumoniae ATCC 700603 after 16-20 hrs by microdilution broth method. The procedure, abridged: as §1

In general, MIC refers to the lowest concentration that inhibits growth of the organism. Higher therefore signals a less susceptible organism. As for `NC[C@H]1O[C@H](O[C@H]2[C@H](O)[C@@H](O[C@H]3O[C@H](CO)[C@@H](O)[C@H](N)[C@H]3O)[C@H](N)C[C@@H]2N)[C@H](N)[C@@H](O)[C@@H]1NC(=O)C1CCCCC1`, the MIC in the assay with Staphylococcus aureus [1] was 1 µg/mL (≈ 1.69 µM); with Escherichia coli [2] it was 64 µg/mL (≈ 108 µM); in assay [3], greater than 128 µg/mL; in the assay on Enterococcus faecalis, 64 µg/mL (≈ 108 µM); in assay [4], 1 µg/mL (≈ 1.69 µM); against Escherichia coli [5], 2 µg/mL (≈ 3.37 µM). Besides, the MIC in the assay with Staphylococcus aureus [6] is 4 µg/mL (≈ 6.75 µM); in assay [7], 0.25 µg/mL (≈ 0.422 µM); with Mortierella alpina it was greater than 128 µg/mL; with Pseudomonas aeruginosa, 8 µg/mL (≈ 13.5 µM); in the assay on Escherichia coli [8], 2 µg/mL (≈ 3.37 µM); in the assay on Klebsiella pneumoniae it was 32 µg/mL (≈ 54 µM).

Turning to `CN(C)[C@H]1[C@H](O)[C@@H](N)[C@@H](O[C@H]2[C@H](O)[C@@H](O[C@H]3O[C@H](CO)[C@@H](O)[C@H](N)[C@H]3O)[C@H](N)C[C@@H]2N)O[C@@H]1CN`, the MIC with Staphylococcus aureus [1] was 32 µg/mL (≈ 62.7 µM); against Escherichia coli [2], greater than 128 µg/mL; in [3] it was greater than 128 µg/mL; against Enterococcus faecalis it was greater than 128 µg/mL; in assay [4] it was 32 µg/mL (≈ 62.7 µM); with Escherichia coli [5] it was 128 µg/mL (≈ 251 µM). Also, the minimum inhibitory concentration (MIC) is greater than 128 µg/mL against Staphylococcus aureus [6]; 16 µg/mL (≈ 31.3 µM) in assay [7]; greater than 128 µg/mL with Mortierella alpina; greater than 128 µg/mL in the assay on Pseudomonas aeruginosa; 64 µg/mL (≈ 125 µM) in the assay with Escherichia coli [8]; 64 µg/mL (≈ 125 µM) against Klebsiella pneumoniae.

For `CC(=O)N[C@H]1[C@H](O)[C@@H](N)[C@@H](O[C@H]2[C@H](O)[C@@H](O[C@H]3O[C@H](CO)[C@@H](O)[C@H](N)[C@H]3O)[C@H](N)C[C@@H]2N)O[C@@H]1CN`, the MIC against Staphylococcus aureus [1] is 2 µg/mL (≈ 3.81 µM); in the assay with Escherichia coli [2], 128 µg/mL (≈ 244 µM); in assay [3], greater than 128 µg/mL; with Enterococcus faecalis it was greater than 128 µg/mL; in assay [4] it was 2 µg/mL (≈ 3.81 µM); in the assay with Escherichia coli [5] it was 2 µg/mL (≈ 3.81 µM). In addition, the MIC is 16 µg/mL (≈ 30.5 µM) in the assay on Staphylococcus aureus [6]; 0.5 µg/mL (≈ 0.953 µM) in assay [7]; greater than 128 µg/mL against Mortierella alpina; 4 µg/mL (≈ 7.63 µM) in the assay on Pseudomonas aeruginosa; 8 µg/mL (≈ 15.3 µM) against Escherichia coli [8]; 2 µg/mL (≈ 3.81 µM) in the assay on Klebsiella pneumoniae.

For `NCCCC(=O)N[C@H]1[C@H](O)[C@@H](N)[C@@H](O[C@H]2[C@H](O)[C@@H](O[C@H]3O[C@H](CO)[C@@H](O)[C@H](N)[C@H]3O)[C@H](N)C[C@@H]2N)O[C@@H]1CN`, the MIC with Staphylococcus aureus [1] turned out to be 0.25 µg/mL (≈ 0.44 µM); against Escherichia coli [2] it was 8 µg/mL (≈ 14.1 µM); in assay [3], 32 µg/mL (≈ 56.4 µM); in the assay with Enterococcus faecalis, 32 µg/mL (≈ 56.4 µM); in assay [4], 0.25 µg/mL (≈ 0.44 µM); against Escherichia coli [5], 1 µg/mL (≈ 1.76 µM). Further, the MIC with Staphylococcus aureus [6] was 2 µg/mL (≈ 3.52 µM); in assay [7], less than 0.06 µg/mL; in the assay on Mortierella alpina, greater than 128 µg/mL; in the assay on Pseudomonas aeruginosa, 0.5 µg/mL (≈ 0.881 µM); in the assay on Escherichia coli [8], 1 µg/mL (≈ 1.76 µM); in the assay with Klebsiella pneumoniae it was 1 µg/mL (≈ 1.76 µM).

For the compound `Cc1ccccc1C(=O)NCC(=O)N[C@H]1[C@H](O)[C@@H](N)[C@@H](O[C@H]2[C@H](O)[C@@H](O[C@H]3O[C@H](CO)[C@@H](O)[C@H](N)[C@H]3O)[C@H](N)C[C@@H]2N)O[C@@H]1CN`, the MIC with Staphylococcus aureus [1] was 2 µg/mL (≈ 3.04 µM); against Escherichia coli [2], greater than 128 µg/mL; in [3], greater than 128 µg/mL; against Enterococcus faecalis, 64 µg/mL (≈ 97.3 µM); in assay [4], 8 µg/mL (≈ 12.2 µM); against Escherichia coli [5], 4 µg/mL (≈ 6.08 µM). Also, the MIC is 64 µg/mL (≈ 97.3 µM) in the assay with Staphylococcus aureus [6]; 0.5 µg/mL (≈ 0.76 µM) in [7]; greater than 128 µg/mL against Mortierella alpina; 32 µg/mL (≈ 48.7 µM) with Pseudomonas aeruginosa; 4 µg/mL (≈ 6.08 µM) in the assay with Escherichia coli [8]; 64 µg/mL (≈ 97.3 µM) against Klebsiella pneumoniae.

In the case of `NC[C@H]1O[C@H](O[C@H]2[C@H](O)[C@@H](O[C@H]3O[C@H](CO)[C@@H](O)[C@H](N)[C@H]3O)[C@H](N)C[C@@H]2N)[C@H](N)[C@@H](O)[C@@H]1NC(=O)C1CCNCC1`, the MIC in the assay with Staphylococcus aureus [1] was 1 µg/mL (≈ 1.68 µM); in the assay on Escherichia coli [2], 4 µg/mL (≈ 6.74 µM); in assay [3], 128 µg/mL (≈ 216 µM); against Enterococcus faecalis it was 128 µg/mL (≈ 216 µM); in assay [4], 0.25 µg/mL (≈ 0.421 µM); with Escherichia coli [5], 2 µg/mL (≈ 3.37 µM). The MIC against Staphylococcus aureus [6] is 2 µg/mL (≈ 3.37 µM); in assay [7], 0.25 µg/mL (≈ 0.421 µM); with Mortierella alpina it was greater than 128 µg/mL; against Pseudomonas aeruginosa, 2 µg/mL (≈ 3.37 µM); in the assay with Escherichia coli [8], 2 µg/mL (≈ 3.37 µM); against Klebsiella pneumoniae it was 8 µg/mL (≈ 13.5 µM).

On to `NC[C@H]1O[C@H](O[C@H]2[C@H](O)[C@@H](O[C@H]3O[C@H](CO)[C@@H](O)[C@H](N)[C@H]3O)[C@H](N)C[C@@H]2N)[C@H](N)[C@@H](O)[C@@H]1O` [BEKANAMYCIN], for which the MIC with Staphylococcus aureus [1] was 1 µg/mL (≈ 2.07 µM); in the assay on Escherichia coli [2], 64 µg/mL (≈ 132 µM); in assay [3], greater than 128 µg/mL; against Enterococcus faecalis, 64 µg/mL (≈ 132 µM); in assay [4] it was 32 µg/mL (≈ 66.2 µM); against Escherichia coli [5], 4 µg/mL (≈ 8.27 µM). In addition, the MIC is greater than 128 µg/mL against Staphylococcus aureus [6]; 0.25 µg/mL (≈ 0.517 µM) in assay [7]; greater than 128 µg/mL in the assay with Mortierella alpina; 64 µg/mL (≈ 132 µM) in the assay on Pseudomonas aeruginosa; 4 µg/mL (≈ 8.27 µM) with Escherichia coli [8]; 16 µg/mL (≈ 33.1 µM) in the assay with Klebsiella pneumoniae.

As to `NC[C@@H]1O[C@@H](O[C@H]2[C@H](O)[C@@H](O[C@H]3O[C@H](CO)[C@@H](O)[C@H](N)[C@H]3O)[C@H](N)C[C@@H]2N)[C@@H](O)[C@H](O)[C@H]1O` [KANAMYCIN A], the MIC in the assay with Staphylococcus aureus [1] was 2 µg/mL (≈ 4.13 µM); in the assay with Escherichia coli [2] it was greater than 128 µg/mL; in [3], greater than 128 µg/mL; with Enterococcus faecalis it was 64 µg/mL (≈ 132 µM); in [4], 8 µg/mL (≈ 16.5 µM); in the assay on Escherichia coli [5], 2 µg/mL (≈ 4.13 µM). Also, the MIC is 128 µg/mL (≈ 264 µM) against Staphylococcus aureus [6]; 1 µg/mL (≈ 2.06 µM) in assay [7]; greater than 128 µg/mL against Mortierella alpina; greater than 128 µg/mL against Pseudomonas aeruginosa; 4 µg/mL (≈ 8.26 µM) against Escherichia coli [8]; 64 µg/mL (≈ 132 µM) with Klebsiella pneumoniae.
